Data reported in ChEMBL document CHEMBL4152268, “Synthesis of proline derived benzenesulfonamides: A potent anti-Trypanosoma brucei gambiense agent” (Eur J Med Chem, 2018).

Assays:
[1] = system: Trypanosoma brucei gambiense; assay: Antitrypanosomal activity against Trypanosoma brucei gambiense GUTat 3.1 after 72 hrs by Alamar Blue assay; assay type: functional, organism-based; conditions: GUTat 3.1, 72 h
Procedure, shortened: (§1)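 T. b. gambiense GUTat 3.1 was cultured in supplemented IMDM with 10% heat-inactivated FBS at 37 °C under 5.0% CO2/95% air. Parasites were seeded in 96-well plates, and compound in 5.0% DMSO was added for 72 h. Alamar Blue was then added for 3-6 h and fluorescence read (ex 528/20, em 590/35 nm). IC50 was obtained from the plate-reader software.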

[2] = system: Mus musculus; assay: Toxicity in ip dosed mouse measured over 72 hrs; assay type: organism-based; conditions: in vivo
Procedure, shortened: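 Male mice, grouped, given graded intraperitoneal doses; watched continuously 6 h, then kept under observation to 72 h, monitored 4 times daily, with behavioural changes and deaths recorded. Humane endpoints applied, with CO2 euthanasia. Percentage death per dose converted to probits to derive LD50 (μM/kg); mortality rate = dead/group size ×100.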

[3] = system: Rattus norvegicus; assay: Antiinflammatory activity in rat assessed as inhibition of carrageenan-induced paw edema at 100 mg/kg, po administered 1 hr followed by carrageenan challenge measured at 0.5 hrs by plethysmometer relative to control; assay type: functional
Procedure, shortened: (§2)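 Rats dosed orally (test compounds 100 mg/kg; indomethacin reference 25 mg/kg). One hour later, 1% carrageenan suspension (0.05 mL/animal) was injected sub-plantar into the right hind paw. Paw size was measured by mercury-displacement plethysmometer, calibrated beforehand, at intervals after injection. Activity was calculated as percentage decrease in carrageenan-induced edema relative to control.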

[4] = system: Rattus norvegicus; assay: Antiinflammatory activity in rat assessed as inhibition of carrageenan-induced paw edema at 100 mg/kg, po administered 1 hr followed by carrageenan challenge measured at 1 hr by plethysmometer relative to control; assay type: functional; procedure, shortened: as §2
[5] = system: Rattus norvegicus; assay: Antiinflammatory activity in rat assessed as inhibition of carrageenan-induced paw edema at 100 mg/kg, po administered 1 hr followed by carrageenan challenge measured at 2 hrs by plethysmometer relative to control; assay type: functional; procedure, shortened: as §2
[6] = system: Rattus norvegicus; assay: Antiinflammatory activity in rat assessed as inhibition of carrageenan-induced paw edema at 100 mg/kg, po administered 1 hr followed by carrageenan challenge measured at 3 hrs by plethysmometer relative to control; assay type: functional; procedure, shortened: as §2
[7] = system: Trypanosoma brucei gambiense; assay: Antitrypanosomal activity against Trypanosoma brucei gambiense; assay type: functional, organism-based; procedure, shortened: as §1
[8] = system: Rattus norvegicus; assay: Antiinflammatory activity in rat assessed as inhibition of carrageenan-induced paw edema at 25 mg/kg, po administered 1 hr followed by carrageenan challenge measured at 0.5 hrs by plethysmometer relative to control; assay type: functional; procedure, shortened: as §2
[9] = system: Rattus norvegicus; assay: Antiinflammatory activity in rat assessed as inhibition of carrageenan-induced paw edema at 25 mg/kg, po administered 1 hr followed by carrageenan challenge measured at 1 hr by plethysmometer relative to control; assay type: functional; procedure, shortened: as §2
[10] = system: Rattus norvegicus; assay: Antiinflammatory activity in rat assessed as inhibition of carrageenan-induced paw edema at 25 mg/kg, po administered 1 hr followed by carrageenan challenge measured at 2 hrs by plethysmometer relative to control; assay type: functional; procedure, shortened: as §2
[11] = system: Rattus norvegicus; assay: Antiinflammatory activity in rat assessed as inhibition of carrageenan-induced paw edema at 25 mg/kg, po administered 1 hr followed by carrageenan challenge measured at 3 hrs by plethysmometer relative to control; assay type: functional; procedure, shortened: as §2
[12] = system: Trypanosoma brucei brucei; assay: Antitrypanosomal activity against Trypanosoma brucei brucei after 48 hrs by Alamar blue assay; assay type: functional, organism-based

SMILES: Cc1ccccc1S(=O)(=O)N1CCC[C@H]1C(=O)Nc1ccc(C(=O)O)cc1
- IC50 [1]: 0.134 µM
- LD50 [2]: 13.09 µM/g
- inhibition in vivo at 100 mg/kg [3]: 35.8%
- inhibition in vivo at 100 mg/kg [4]: 39.4%
- inhibition in vivo at 100 mg/kg [5]: 36.3%
- inhibition in vivo at 100 mg/kg [6]: 40%

SMILES: CCS(=O)(=O)N1CCCc2cc(NS(=O)(=O)c3ccccc3F)ccc21
- IC50 [7]: 1.3 µM

SMILES: O=C(O)c1ccc(NC(=O)[C@@H]2CCCN2S(=O)(=O)c2ccccc2)cc1
- IC50 [1]: 0.159 µM
- LD50 [2]: 10.06 µM/g
- inhibition in vivo at 100 mg/kg [3]: 23.6%
- inhibition in vivo at 100 mg/kg [4]: 26.3%
- inhibition in vivo at 100 mg/kg [5]: 29.4%
- inhibition in vivo at 100 mg/kg [6]: 31.1%

SMILES: Cc1ccc(S(=O)(=O)N2CC(O)C[C@H]2C(=O)Nc2ccc(C(=O)O)cc2)cc1 (stereo partly specified)
- IC50 [1]: 0.155 µM
- LD50 [2]: 12.01 µM/g
- inhibition in vivo at 100 mg/kg [3]: 58%
- inhibition in vivo at 100 mg/kg [4]: 60%
- inhibition in vivo at 100 mg/kg [5]: 67.2%
- inhibition in vivo at 100 mg/kg [6]: 84%

SMILES: COc1ccc2c(c1)c(CC(=O)O)c(C)n2C(=O)c1ccc(Cl)cc1 [INDOMETHACIN]
- inhibition in vivo at 25 mg/kg [8]: 56.9%
- inhibition in vivo at 25 mg/kg [9]: 63.5%
- inhibition in vivo at 25 mg/kg [10]: 64.8%
- inhibition in vivo at 25 mg/kg [11]: 63.6%

SMILES: CCCCN(CCCC)c1c([N+](=O)[O-])cc(S(=O)(=O)Nc2ccccc2)cc1[N+](=O)[O-]
- IC50 [12]: 0.12 µM

SMILES: O=C(O)c1ccc(NC(=O)[C@@H]2CC(O)CN2S(=O)(=O)c2ccc([N+](=O)[O-])cc2)cc1 (stereo partly specified)
- IC50 [1]: 0.144 µM
- LD50 [2]: 10.28 µM/g
- inhibition in vivo at 100 mg/kg [3]: 44.1%
- inhibition in vivo at 100 mg/kg [4]: 48.5%
- inhibition in vivo at 100 mg/kg [5]: 52.2%
- inhibition in vivo at 100 mg/kg [6]: 62.8%

SMILES: Cc1ccc(S(=O)(=O)N2CCC[C@H]2C(=O)Nc2ccc(C(=O)O)cc2)cc1
- IC50 [1]: 0.101 µM
- LD50 [2]: 11.92 µM/g
- inhibition in vivo at 100 mg/kg [3]: 28.8%
- inhibition in vivo at 100 mg/kg [4]: 31.5%
- inhibition in vivo at 100 mg/kg [5]: 36.3%
- inhibition in vivo at 100 mg/kg [6]: 35.3%

SMILES: O=C(O)c1ccc(NC(=O)[C@@H]2CC(O)CN2S(=O)(=O)c2ccccc2)cc1 (stereo partly specified)
- IC50 [1]: 0.16 µM
- LD50 [2]: 12.07 µM/g
- inhibition in vivo at 100 mg/kg [3]: 33.9%
- inhibition in vivo at 100 mg/kg [4]: 24.7%
- inhibition in vivo at 100 mg/kg [5]: 27.3%
- inhibition in vivo at 100 mg/kg [6]: 1.85%

SMILES: Nc1nc(N)nc(Nc2ccc([As]3SCC(CO)S3)cc2)n1 (stereo unspecified) [MELARSOPROL]
- IC50 [1]: 0.005 µM
- LD50 [2]: 8.75 µM/g

SMILES: Cc1ccccc1S(=O)(=O)N1CC(O)C[C@H]1C(=O)Nc1ccc(C(=O)O)cc1 (stereo partly specified)
- IC50 [1]: 0.157 µM
- LD50 [2]: 9.98 µM/g
- inhibition in vivo at 100 mg/kg [3]: 38.6%
- inhibition in vivo at 100 mg/kg [4]: 21.2%
- inhibition in vivo at 100 mg/kg [5]: 23.4%
- inhibition in vivo at 100 mg/kg [6]: 25.3%

SMILES: O=C(O)c1ccc(NC(=O)[C@@H]2CCCN2S(=O)(=O)c2ccc([N+](=O)[O-])cc2)cc1
- IC50 [1]: 0.002 µM
- LD50 [2]: 8.65 µM/g
- inhibition in vivo at 100 mg/kg [3]: 42.1%
- inhibition in vivo at 100 mg/kg [4]: 45.9%
- inhibition in vivo at 100 mg/kg [5]: 50.1%
- inhibition in vivo at 100 mg/kg [6]: 52.3%
